Results as given in ChEMBL document CHEMBL4052594, “Discovery of Pyrrolidine-Containing GPR40 Agonists: Stereochemistry Effects a Change in Binding Mode” (J Med Chem, 2017).
The source made the active and inactive calls. No cut-off for these calls is given here.

Columns and labels:
[1] = target: T1, Free fatty acid receptor 1 (Homo sapiens, UniProt O14842); assay: Binding affinity to human GPR40 expressed in HEK293 cell membranes after 1 hr by radioligand displacement based scintillation counting method
Summary of the method: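 Binding of human GPR40 measured as Ki against a radioligand. Mean of at least two runs. Displacement of the label appears as a negative slope and potentiation as a positive one.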

[2] = target: T2, Free fatty acid receptor 1 (Mus musculus, UniProt Q76JU9); assay: Agonist activity at mouse GPR40 expressed in CHO-A12 cells assessed as increase in intracellular calcium flux measured for 100 secs by FLIPR assay; type: functional, cell-based
[3] = target: T1, Free fatty acid receptor 1; assay: Agonist activity at human GPR40 expressed in CHO-A12 cells assessed as increase in intracellular calcium flux measured for 100 secs by FLIPR assay; type: functional, cell-based
[4] = target: Free fatty acid receptor 1 (Mus musculus) (UniProt Q76JU9); assay: Intrinsic activity at mouse GPR40 expressed in CHO-A12 cells assessed as increase in intracellular calcium flux at 8.3 uM measured for 100 secs by FLIPR assay […]; type: functional, cell-based
Mus musculus [5] = assay: Antidiabetic activity in C57BL/6J mouse assessed as reduction of plasma glucose excursion at 10 to 100 mg/kg, po pretreated for 1 hr followed by glucose challenge measured up to 120 mins by iGTT; type: functional, organism-based
[6] = target: Free fatty acid receptor 1 (Mus musculus) (UniProt Q76JU9); assay: (§1) Agonist activity at GPR40 in mouse STC1 cells assessed as induction of GLP-1 secretion measured after 1 hr by HTRF assay; type: cell-based
[7] = Cmax in C57BL/6J mouse at 10 mg/kg, po; type: ADME, organism-based; parameters: dose 10 mg/kg, route oral; conditions: in vivo
[8] = AUC (0 to 4 hrs) in C57BL/6J mouse at 10 mg/kg, po; type: ADME, organism-based; parameters: time < 4 hr, dose 10 mg/kg, route oral; conditions: in vivo
[9] = target: T1, Free fatty acid receptor 1; assay: Partial agonist activity at human GPR40 inducibly expressed in HEK293 cells assessed as increase in intracellular calcium flux measured for 100 secs by FLIPR assay; type: functional, cell-based
[10] = target: T1, Free fatty acid receptor 1; assay: Intrinsic activity at human GPR40 transfected in HEK293 cells assessed as induction of cAMP accumulation at 16.7 uM incubated for 30 to 45 mins by HTRF assay relative to […]; type: functional, cell-based
[11] = target: T1, Free fatty acid receptor 1; assay: Agonist activity at human GPR40 transfected in HEK293 cells assessed as induction of cAMP accumulation incubated for 30 to 45 mins by HTRF assay; type: functional, cell-based
[12] = target: T3, Peroxisome proliferator-activated receptor gamma (Homo sapiens, UniProt P37231); assay: Transactivation of human Gal4 fused PPARgamma-LBD expressed in HEK293 cells after 18 hrs by luciferase reporter gene assay; type: cell-based
T3 sequence (P37231 whole entry): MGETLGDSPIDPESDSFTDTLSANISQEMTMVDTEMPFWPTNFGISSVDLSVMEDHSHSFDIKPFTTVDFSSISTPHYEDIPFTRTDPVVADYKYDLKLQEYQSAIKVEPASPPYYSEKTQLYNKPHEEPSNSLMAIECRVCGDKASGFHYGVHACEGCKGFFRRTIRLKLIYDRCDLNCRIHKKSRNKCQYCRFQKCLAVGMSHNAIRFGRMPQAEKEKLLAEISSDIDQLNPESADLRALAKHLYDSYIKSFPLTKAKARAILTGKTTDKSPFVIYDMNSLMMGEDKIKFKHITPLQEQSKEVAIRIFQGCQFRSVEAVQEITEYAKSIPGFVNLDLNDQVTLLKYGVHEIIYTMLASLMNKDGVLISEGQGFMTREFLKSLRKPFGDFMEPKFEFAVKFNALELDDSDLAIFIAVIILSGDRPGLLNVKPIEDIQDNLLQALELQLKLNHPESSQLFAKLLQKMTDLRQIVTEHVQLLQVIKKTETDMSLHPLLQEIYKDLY
Summary of the method: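 Gal4 gene reporter transactivation assay for PPARγ; EC50 and Ymax reported.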

[13] = target: T1, Free fatty acid receptor 1; assay: Agonist activity at human GPR40 inducibly expressed in HEK293 cells assessed as increase in intracellular calcium flux measured for 100 secs by FLIPR assay; type: functional, cell-based
[14] = target: Free fatty acid receptor 1 (Mus musculus) (UniProt Q76JU9); assay: Agonist activity at mouse GPR40 inducibly expressed in HEK293 cells assessed as increase in intracellular calcium flux measured for 100 secs by FLIPR assay; type: functional, cell-based
[15] = Antagonist activity at sodium channel (unknown origin); conditions: human
[16] = target: T4, Nuclear receptor subfamily 1 group I member 2 (Homo sapiens, UniProt O75469); assay: Antagonist activity at PXR (unknown origin); type: ADME
T4 sequence (O75469 whole entry): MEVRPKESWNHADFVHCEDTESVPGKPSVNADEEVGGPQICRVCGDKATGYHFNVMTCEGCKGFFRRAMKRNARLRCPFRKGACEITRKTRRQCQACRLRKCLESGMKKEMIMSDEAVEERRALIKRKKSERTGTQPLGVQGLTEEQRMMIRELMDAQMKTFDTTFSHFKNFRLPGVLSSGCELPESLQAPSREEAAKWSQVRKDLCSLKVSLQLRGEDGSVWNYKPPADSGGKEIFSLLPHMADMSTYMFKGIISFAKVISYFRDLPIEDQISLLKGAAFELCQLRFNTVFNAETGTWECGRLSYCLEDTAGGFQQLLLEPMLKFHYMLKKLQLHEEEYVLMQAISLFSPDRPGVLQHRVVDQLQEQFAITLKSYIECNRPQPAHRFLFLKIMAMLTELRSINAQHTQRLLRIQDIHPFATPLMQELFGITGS

PPARgamma = target: T5, PPARgamma (Homo sapiens, UniProt P37231); assay: Transactivation of human Gal4 fused PPARgamma-LBD expressed in HEK293 cells at 4.8 uM after 18 hrs by luciferase reporter gene assay relative to […]; type: cell-based; conditions: HEK293 cells expressing Gal4-fused human PPARgamma-LBD
T5 sequence (P37231 whole entry): T3 sequence (P37231 whole entry)

[17] = target: T2, Free fatty acid receptor 1; assay: as §1; type: cell-based
[18] = target: T1, Free fatty acid receptor 1; assay: Potentiation of DHA-induced agonist activity at human GPR40 inducibly expressed in HEK293 cells assessed as increase in intracellular calcium flux at agonism EC50 measured for 100 secs by FLIPR assay; type: functional, cell-based
Mus musculus [19] = assay: Antidiabetic activity in C57BL/6J mouse assessed as change in plasma glucose AUC (0 to 120 mins) at 1 mg/kg, po administered 1 hr prior to glucose challenge by oral glucose tolerance test; type: functional
Summary of the method: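 C57BL/6J mice dosed orally at 0.3 or 1 mg/kg 1 h before an oral glucose bolus. Plasma glucose sampled at -60, -20, 0, 20, 40, 60 and 120 min; glucose AUC0-120 expressed relative to vehicle.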

[20] = target: T1, Free fatty acid receptor 1; assay: Potentiation of DHA-induced agonist activity at human GPR40 inducibly expressed in HEK293 cells assessed as increase in intracellular calcium flux at 10 nM measured for 100 secs by FLIPR assay; type: functional, cell-based
Summary of the method: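 Ca2+ FLIPR concentration-response to DHA in inducible hGPR40 cells, alone or with fixed added test compound (3 nM or 10 nM); curve shift assessed.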

T1 sequence (O14842 whole entry): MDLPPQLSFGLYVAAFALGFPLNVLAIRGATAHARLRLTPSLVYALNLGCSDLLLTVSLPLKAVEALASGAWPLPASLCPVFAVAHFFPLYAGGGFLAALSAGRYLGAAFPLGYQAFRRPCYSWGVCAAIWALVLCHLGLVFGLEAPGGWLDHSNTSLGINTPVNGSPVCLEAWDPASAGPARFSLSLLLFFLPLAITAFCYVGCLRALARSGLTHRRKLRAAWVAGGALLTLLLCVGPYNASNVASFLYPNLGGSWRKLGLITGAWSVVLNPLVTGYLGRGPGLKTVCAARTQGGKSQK
T2 sequence (Q76JU9 whole entry): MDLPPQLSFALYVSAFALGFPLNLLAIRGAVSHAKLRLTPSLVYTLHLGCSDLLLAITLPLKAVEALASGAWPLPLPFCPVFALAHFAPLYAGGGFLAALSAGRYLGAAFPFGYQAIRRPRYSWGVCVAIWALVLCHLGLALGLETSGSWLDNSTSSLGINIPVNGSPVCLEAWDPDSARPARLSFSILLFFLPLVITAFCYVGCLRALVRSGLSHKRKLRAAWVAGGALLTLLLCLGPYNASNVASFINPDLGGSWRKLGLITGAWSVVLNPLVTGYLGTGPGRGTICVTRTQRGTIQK
Sequence of Free fatty acid receptor 1 (Mus musculus) (Q76JU9 whole entry): as above

Ki [1] [nM] | EC50 [2] [nM] | EC50 [3] [nM] | Intrinsic activity [4] [%] | SMILES | further results
6500 | > 16000 | 560 |  | O=C(O)C[C@@H]1CCCN1c1ccc(Oc2ccccc2)cc1 | 
1300 | 6900 | 150 | 50 | O=C(O)C[C@@H]1CCCN1c1ccc(Oc2ccccc2F)cc1 | 
1300 | > 33000 | 150 |  | Cc1ccccc1Cc1ccc(N2CCC[C@H]2CC(=O)O)cc1 | Activity ([12]; human, hek293, 18 h): Not Active
890 | 4500 | 340 | 54 to 66 | O=C(O)C[C@@H]1CCCN1c1ccc(OCc2ccc(Cl)cc2Cl)cc1 | INH [15]: 4 µM; inhibition (INH) [16]: Active; EC50 [12]: 17000 nM; Emax at 18 h, 4.8 µM (PPARgamma): 54%
 | 3200 | 360 | 120 | O=C(O)C[C@@H]1CCCN1c1ccc(Oc2ccc(Cl)cc2Cl)cc1 | 
13 | 430 | 82 | 50 | Cc1c(Cl)cccc1Oc1ccc(N2C[C@@H](C(F)(F)F)C[C@H]2CC(=O)O)cc1 | 
4400 | 5600 | 74 | 69 | Cc1ccccc1Oc1ccc(N2CCC[C@H]2CC(=O)O)cc1 | EC50 [12]: 32000 nM; Emax at 18 h, 4.8 µM (PPARgamma): 27%
 | 1300 | 3500 | 72 | O=C(O)C[C@@H]1CCCN1c1ccc(Oc2ccccc2-c2ccccc2)cc1 | 
310 | 1900 | 220 | 160 | COc1ccc(F)c(-c2ccc(Cc3ccc(N4CCC[C@H]4CC(=O)O)cc3)c(C)c2)c1 | 
 | 3400 | 190 | 41 to 73 | Cc1ccccc1COc1ccc(N2CCC[C@H]2CC(=O)O)cc1 | inhibition (INH) [15]: Active; inhibition (INH) [16]: Active
> 33000 | > 33000 | 4600 |  | Cc1ccccc1C(=O)c1ccc(N2CCC[C@H]2CC(=O)O)cc1 | 
180 | > 33000 | 74 |  | Cc1ccccc1Cc1ccc(N2C[C@@H](F)C[C@H]2CC(=O)O)cc1 | 
1800 | > 33000 | 450 |  | Cc1ccccc1COc1ccc(N2CCC[C@H]2CC(=O)O)cn1 | 
 | 2400 | 260 | 83 | Cc1cccc(Oc2ccc(N3CCC[C@H]3CC(=O)O)cc2)c1 | 

Further lines, the molecule ahead of its results:

SMILES | Ki [1] [nM] | EC50 [2] [nM] | EC50 [3] [nM] | Intrinsic activity [4] [%] | further results
COc1ccc(Oc2ccc(N3C[C@@H](C(F)(F)F)C[C@H]3CC(=O)O)cc2)c(C)c1 | 39 | 170 |  | 41 | 
Cc1cccc(Oc2ccc(N3C[C@@H](C(F)(F)F)C[C@H]3CC(=O)O)cc2)c1C | 60 | 500 | 110 | 100 | 
Cc1ccccc1Oc1ccc(N2C[C@@H](C(F)(F)F)C[C@H]2CC(=O)O)cc1 | 35 to 39 | 330 | 73 | 84 | Activity (Mus musculus [5]): inactive; Activity [6]: inactive; Cmax [7]: 4.7 µM; AUC(0-t) at 4 h [8]: 7 µM·h; Activity [9]: Active; Intrinsic activity [10]: 5%; EC50 [11]: > 20000 nM
COc1ccc(F)c(-c2ccc(Cc3ccc(N4CC(C(F)(F)F)CC4CC(=O)O)cc3)c(C)c2)c1 (mixture of isomers) |  |  |  |  | Activity [13]: Active; Activity [14]: Active
Cc1ccccc1Cc1ccc(N2CC[C@H](C)[C@H]2CC(=O)O)cc1 | 310 | 1900 | 120 | 27 | 
Cc1ccccc1Cc1ccc(N2C[C@@H](c3ccccc3)C[C@H]2CC(=O)O)cc1 | > 25000 | > 33000 | > 17000 |  | 
COc1ccc(F)c(-c2ccc(Cc3ccc(N4C[C@@H](C(F)(F)F)C[C@H]4CC(=O)O)cc3)c(C)c2)c1 | 45 | 2400 | 490 | 46 | EC50 [17]: 3200 nM; Activity [18]: inactive; Activity (Mus musculus [19]): inactive; Intrinsic activity [10]: 28%; Activity [20]: inactive; EC50 [11]: 2400 nM
Cc1ccccc1Cc1ccc(N2C[C@@H](C(F)(F)F)C[C@H]2CC(=O)O)cc1 | 73 | 710 | 67 | 54 | 
O=C(O)C[C@@H]1C[C@H](C(F)(F)F)CN1c1ccc(Oc2ccccc2OC(F)(F)F)cc1 |  | 740 | 170 | 44 | 
Cc1cc(OCc2ccccc2)ccc1Oc1ccc(N2C[C@@H](C(F)(F)F)C[C@H]2CC(=O)O)cc1 | 10 | 1500 | 120 | 34 | 
Cc1ccccc1Cc1ccc(N2CCC[C@@]2(C)CC(=O)O)cc1 | 23000 | > 33000 | > 33000 |  | 
CO[C@H]1C[C@@H](CC(=O)O)N(c2ccc(Oc3ccccc3C)cc2)C1 | 9000 | 960 |  | 76 | 
Cc1ccccc1Cc1ccc(N2C[C@@H](C)C[C@H]2CC(=O)O)cc1 | 360 | 1100 | 140 | 43 | 
